ChEMBL document CHEMBL1157589, “Antifungal 3,5-disubstituted furanones: From 5-acyloxymethyl to 5-alkylidene derivatives” (Bioorg Med Chem, 2010)
Values after ≈ are worked out from the molar mass of the structure shown.

Tests used:
Pichia kudriavzevii [1] = assay: Antifungal activity against Candida krusei E28 after 24 hrs by microdilution method; assay type: functional; conditions: E28, 24 h
Procedure, shortened: (§1)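 Yeasts held on Sabouraud dextrose agar. MIC by NCCLS M27-A broth microdilution in RPMI 1640 with L-glutamine, buffered with 0.165 M MOPS to pH 7.0. Compounds in DMSO (≤2% final), twofold dilutions 500–0.48. Final inoculum 5 × 10³ ± 0.2 cfu mL⁻¹. Incubated at 35 °C; absorbance at 540 nm read at 24 and 48 h. MIC is 80% growth inhibition versus control; run twice in duplicate.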

[2] = test system: Trichophyton mentagrophytes; assay: Antifungal activity against Trichophyton mentagrophytes 445 after 120 hrs by microdilution method; assay type: functional; conditions: Trichophyton mentagrophytes, 445, 120 h
Procedure, shortened: (§2)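 Dermatophyte held on Sabouraud dextrose agar. M27-A microdilution in MOPS-buffered (0.165 M, pH 7.0) RPMI 1640 with L-glutamine. DMSO ≤2% final; twofold dilutions 500–0.48. Inoculum 5 × 10³ ± 0.2 cfu mL⁻¹ final. Incubated at 35 °C; MIC read visually at 72 and 120 h as 80% inhibition of control growth; determined twice in duplicate.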

Pichia kudriavzevii [3] = assay: Antifungal activity against Candida krusei ATCC 6258 after 24 hrs by microdilution method; assay type: functional; conditions: ATCC 6258, 24 h; procedure, shortened: as §1
Candida tropicalis [4] = assay: Antifungal activity against Candida tropicalis 156 after 24 hrs by microdilution method; assay type: functional; conditions: Candida tropicalis, 156, 24 h; procedure, shortened: as §1
HeLa S3 = assay: Cytostatic activity against human HeLaS3 cells after 48 hrs by XTT assay; conditions: Homo sapiens, HeLa S3, 48 h; read-out: IC50
Candida parapsilosis [5] = assay: Antifungal activity against Candida parapsilosis ATCC 22019 after 48 hrs by microdilution method; assay type: functional; conditions: Lodderomyces parapsilosis, ATCC 22019, 48 h; procedure, shortened: as §1
[6] = test system: Trichophyton mentagrophytes; assay: Antifungal activity against Trichophyton mentagrophytes 445 after 72 hrs by microdilution method; assay type: functional; conditions: Trichophyton mentagrophytes, 445, 72 h; procedure, shortened: as §2
Candida tropicalis [7] = assay: Antifungal activity against Candida tropicalis 156 after 48 hrs by microdilution method; assay type: functional; conditions: Candida tropicalis, 156, 48 h; procedure, shortened: as §1
Lichtheimia corymbifera [8] = assay: Antifungal activity against Absidia corymbifera 272 after 48 hrs by microdilution method; assay type: functional; conditions: Lichtheimia corymbifera, 272, 48 h
Procedure, shortened: (§3)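 Filamentous strains held on Sabouraud dextrose agar. NCCLS M27-A broth microdilution in RPMI 1640 with L-glutamine and 0.165 M MOPS, pH 7.0. DMSO diluent ≤2% final; twofold dilutions 500–0.48. Inoculum 5 × 10³ ± 0.2 cfu mL⁻¹ final.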

Clavispora lusitaniae [9] = assay: Antifungal activity against Candida lusitaniae 2446/I after 48 hrs by microdilution method; assay type: functional; procedure, shortened: as §1
Nakaseomyces glabratus [10] = assay: Antifungal activity against Candida glabrata 20/I after 24 hrs by microdilution method; assay type: functional; procedure, shortened: as §1
Candida albicans [11] = assay: Antifungal activity against Candida albicans ATCC 90028 after 48 hrs by microdilution method; assay type: functional; conditions: ATCC 90028, 48 h; procedure, shortened: as §1
Trichosporon beigelii [12] = assay: Antifungal activity against Trichosporon beigelii 1188 after 24 hrs by microdilution method; assay type: functional; conditions: Trichosporon beigelii, 1188, 24 h; procedure, shortened: as §1
Candida parapsilosis [13] = assay: Antifungal activity against Candida parapsilosis ATCC 22019 after 24 hrs by microdilution method; assay type: functional; conditions: Lodderomyces parapsilosis, ATCC 22019, 24 h; procedure, shortened: as §1
Aspergillus fumigatus [14] = assay: Antifungal activity against Aspergillus fumigatus 231 after 24 hrs by microdilution method; assay type: functional; conditions: Aspergillus fumigatus, 231, 24 h; procedure, shortened: as §3
HL-60 = assay: Cytostatic activity against human HL60 cells after 72 hrs by XTT assay; assay type: functional, cell-based; conditions: Homo sapiens, HL-60, 72 h; read-out: IC50
Procedure, shortened: (§4)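 Leukemia cells (L1210 ATCC CCL 219, CCRF-CEM ATCC CCL 119, HL-60 ATCC CCL 240) grown in 24-well plates in RPMI 1640 with fetal calf serum. Growth assessed 72 h after drug addition. Viability measured by XTT spectrophotometric assay; potency given as IC50.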

Pichia kudriavzevii [15] = assay: Antifungal activity against Candida krusei E28 after 48 hrs by microdilution method; assay type: functional; conditions: E28, 48 h; procedure, shortened: as §1
Nakaseomyces glabratus [16] = assay: Antifungal activity against Candida glabrata 20/I after 48 hrs by microdilution method; assay type: functional; procedure, shortened: as §1
Clavispora lusitaniae [17] = assay: Antifungal activity against Candida lusitaniae 2446/I after 24 hrs by microdilution method; assay type: functional; procedure, shortened: as §1
Candida albicans [18] = assay: Antifungal activity against Candida albicans ATCC 44859 after 24 hrs by microdilution method; assay type: functional; conditions: ATCC 44859, 24 h; procedure, shortened: as §1
Lichtheimia corymbifera [19] = assay: Antifungal activity against Absidia corymbifera 272 after 24 hrs by microdilution method; assay type: functional; conditions: Lichtheimia corymbifera, 272, 24 h; procedure, shortened: as §3
Aspergillus fumigatus [20] = assay: Antifungal activity against Aspergillus fumigatus 231 after 48 hrs by microdilution method; assay type: functional; conditions: Aspergillus fumigatus, 231, 48 h; procedure, shortened: as §3
Candida albicans [21] = assay: Antifungal activity against Candida albicans ATCC 44859 after 48 hrs by microdilution method; assay type: functional; conditions: ATCC 44859, 48 h; procedure, shortened: as §1
Candida albicans [22] = assay: Antifungal activity against Candida albicans ATCC 90028 after 24 hrs by microdilution method; assay type: functional; conditions: ATCC 90028, 24 h; procedure, shortened: as §1
Trichosporon beigelii [23] = assay: Antifungal activity against Trichosporon beigelii 1188 after 48 hrs by microdilution method; assay type: functional; conditions: Trichosporon beigelii, 1188, 48 h; procedure, shortened: as §1
Pichia kudriavzevii [24] = assay: Antifungal activity against Candida krusei ATCC 6258 after 48 hrs by microdilution method; assay type: functional; conditions: ATCC 6258, 48 h; procedure, shortened: as §1
CCRF-CEM = assay: Cytostatic activity against human CCRF-CEM cells after 72 hrs by XTT assay; assay type: functional, cell-based; conditions: Homo sapiens, CCRF-CEM, 72 h; read-out: IC50; procedure, shortened: as §4

| SMILES | MIC80 (Pichia kudriavzevii [1]) [µM] | MIC80 (Pichia kudriavzevii [3]) [µM] | MIC80 (Candida tropicalis [4]) [µM] | MIC80 (Candida parapsilosis [5]) [µM] | MIC80 [6] [µM] | MIC80 (Candida tropicalis [7]) [µM] | MIC80 (Lichtheimia corymbifera [8]) [µM] | MIC80 (Clavispora lusitaniae [9]) [µM] | MIC80 (Nakaseomyces glabratus [10]) [µM] | MIC80 (Candida albicans [11]) [µM] | MIC80 (Trichosporon beigelii [12]) [µM] | MIC80 (Candida parapsilosis [13]) [µM] | MIC80 (Aspergillus fumigatus [14]) [µM] | MIC80 (Pichia kudriavzevii [15]) [µM] | MIC80 (Nakaseomyces glabratus [16]) [µM] | MIC80 (Clavispora lusitaniae [17]) [µM] | MIC80 (Candida albicans [18]) [µM] | MIC80 (Lichtheimia corymbifera [19]) [µM] | MIC80 (Aspergillus fumigatus [20]) [µM] | MIC80 (Candida albicans [21]) [µM] | other results |
| --- | --- | --- | --- | --- | --- | --- | --- | --- | --- | --- | --- | --- | --- | --- | --- | --- | --- | --- | --- | --- | --- |
| O=C1OC(COc2ccccc2)C=C1c1ccc(Br)cc1 (stereo not given) | 15.6 (≈ 5.39 µg/mL) | 7.81 (≈ 2.7 µg/mL) | 7.81 (≈ 2.7 µg/mL) | 31.2 (≈ 10.8 µg/mL) | 1.95 (≈ 0.673 µg/mL) | 15.6 (≈ 5.39 µg/mL) | 500 (≈ 173 µg/mL) | 7.81 (≈ 2.7 µg/mL) | 1.95 (≈ 0.673 µg/mL) | 7.81 (≈ 2.7 µg/mL) | 7.81 (≈ 2.7 µg/mL) | 7.81 (≈ 2.7 µg/mL) | 1.95 (≈ 0.673 µg/mL) | 31.2 (≈ 10.8 µg/mL) | 1.95 (≈ 0.673 µg/mL) | 3.9 (≈ 1.35 µg/mL) | 0.97 (≈ 0.335 µg/mL) | 125 (≈ 43.1 µg/mL) | 15.6 (≈ 5.39 µg/mL) | 1.95 (≈ 0.673 µg/mL) | MIC80 [2]: 3.9 µM (≈ 1.35 µg/mL); IC50 (HeLa S3): 4.67 µM; IC50 (HL-60): 4.37 µM; MIC80 (Candida albicans [22]): 1.95 µM (≈ 0.673 µg/mL); MIC80 (Trichosporon beigelii [23]): 31.2 µM (≈ 10.8 µg/mL); MIC80 (Pichia kudriavzevii [24]): 31.2 µM (≈ 10.8 µg/mL); IC50 (CCRF-CEM): 1090 nM |
| COc1ccc(OCC2C=C(c3ccc(Br)cc3)C(=O)O2)cc1 (stereo not given) | 7.81 (≈ 2.93 µg/mL) | 7.81 (≈ 2.93 µg/mL) | 7.81 (≈ 2.93 µg/mL) | 15.6 (≈ 5.86 µg/mL) | 1.95 (≈ 0.732 µg/mL) | 7.81 (≈ 2.93 µg/mL) | 62.5 (≈ 23.5 µg/mL) | 7.81 (≈ 2.93 µg/mL) | 0.97 (≈ 0.364 µg/mL) | 7.81 (≈ 2.93 µg/mL) | 7.81 (≈ 2.93 µg/mL) | 7.81 (≈ 2.93 µg/mL) | 3.9 (≈ 1.46 µg/mL) | 15.6 (≈ 5.86 µg/mL) | 1.95 (≈ 0.732 µg/mL) | 3.9 (≈ 1.46 µg/mL) | 0.97 (≈ 0.364 µg/mL) | 31.2 (≈ 11.7 µg/mL) | 7.81 (≈ 2.93 µg/mL) | 1.95 (≈ 0.732 µg/mL) | MIC80 [2]: 1.95 µM (≈ 0.732 µg/mL); MIC80 (Candida albicans [22]): 1.95 µM (≈ 0.732 µg/mL); MIC80 (Trichosporon beigelii [23]): 15.6 µM (≈ 5.86 µg/mL); MIC80 (Pichia kudriavzevii [24]): 15.6 µM (≈ 5.86 µg/mL) |
| CC(=O)OCC/C=C1/C=C(c2ccc(Br)cc2)C(=O)O1 | 500 (≈ 169 µg/mL) | 500 (≈ 169 µg/mL) | > 500 | > 500 | 15.6 (≈ 5.27 µg/mL) | > 500 | 250 (≈ 84.3 µg/mL) | > 500 | 250 (≈ 84.3 µg/mL) | > 500 | > 500 | 250 (≈ 84.3 µg/mL) | > 500 | > 500 | > 500 | > 500 | 15.6 (≈ 5.27 µg/mL) | 250 (≈ 84.3 µg/mL) | > 500 | 500 (≈ 169 µg/mL) | MIC80 [2]: 15.6 µM (≈ 5.27 µg/mL); MIC80 (Candida albicans [22]): > 500 µM; MIC80 (Trichosporon beigelii [23]): > 500 µM; MIC80 (Pichia kudriavzevii [24]): > 500 µM |
| OC(Cn1cncn1)(Cn1cncn1)c1ccc(F)cc1F [FLUCONAZOLE] | > 50 | > 50 | 3 (≈ 0.919 µg/mL) | 13 (≈ 3.98 µg/mL) | 17 (≈ 5.21 µg/mL) | 5 (≈ 1.53 µg/mL) | > 50 | 3.3 (≈ 1.01 µg/mL) | 22 (≈ 6.74 µg/mL) | 3.3 (≈ 1.01 µg/mL) | 4 (≈ 1.23 µg/mL) | 6.5 (≈ 1.99 µg/mL) | > 50 | > 50 | > 50 | 3.3 (≈ 1.01 µg/mL) | 1 (≈ 0.306 µg/mL) | > 50 | > 50 | 2 (≈ 0.613 µg/mL) | MIC80 (Candida albicans [22]): 0.8 µM (≈ 0.245 µg/mL); MIC80 (Trichosporon beigelii [23]): 9 µM (≈ 2.76 µg/mL); MIC80 (Pichia kudriavzevii [24]): > 50 µM |
| COC(=O)c1ccc(OCC2C=C(c3ccc(Br)cc3)C(=O)O2)cc1 (stereo not given) | 15.6 (≈ 6.3 µg/mL) | 15.6 (≈ 6.3 µg/mL) | 15.6 (≈ 6.3 µg/mL) | 15.6 (≈ 6.3 µg/mL) | 3.9 (≈ 1.57 µg/mL) | 15.6 (≈ 6.3 µg/mL) | 125 (≈ 50.4 µg/mL) | 15.6 (≈ 6.3 µg/mL) | 3.9 (≈ 1.57 µg/mL) | 7.81 (≈ 3.15 µg/mL) | 7.81 (≈ 3.15 µg/mL) | 15.6 (≈ 6.3 µg/mL) | 3.9 (≈ 1.57 µg/mL) | 15.6 (≈ 6.3 µg/mL) | 3.9 (≈ 1.57 µg/mL) | 7.81 (≈ 3.15 µg/mL) | 0.48 (≈ 0.194 µg/mL) | 62.5 (≈ 25.2 µg/mL) | 7.81 (≈ 3.15 µg/mL) | 1.95 (≈ 0.786 µg/mL) | MIC80 [2]: 3.9 µM (≈ 1.57 µg/mL); IC50 (HeLa S3): 4.5 µM; IC50 (HL-60): 4.05 µM; MIC80 (Candida albicans [22]): 3.9 µM (≈ 1.57 µg/mL); MIC80 (Trichosporon beigelii [23]): 15.6 µM (≈ 6.3 µg/mL); MIC80 (Pichia kudriavzevii [24]): 15.6 µM (≈ 6.3 µg/mL); IC50 (CCRF-CEM): 1250 nM |
